An excerpt weighted towards active compounds, which were near 1.6% of everything screened.
Yeast growth inh: chemicals that inhibit yeast BB579 growth in restrictive medium (lifespan-shortening candidates) | S. cerevisiae BB579 growth, OD615, 48 h | inhibition, % at 10 µM | 140,000 tested, 0.51% active;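 active means inhibition above a set limit, 3 SD over the mean compound inhibition, cut at about 44% in these data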
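System: Saccharomyces cerevisiae DeaD strain BB579, replicative lifespan model yeast. Buffer or medium: restrictive glucose-based CSMM-D medium. Doses: one dose, 10 µM compound with 0.25% DMSO. Timing: 4 h preincubation and 48 h exposure at 30 °C. Detection: turbidity as optical density at 615 nm. Benchmarks: amphotericin B 10 µg/mL, positive.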
RBBP9 inhibitor: blocks human serine hydrolase RBBP9. inhibition, % at 7.94 µM. AID 1515. 220,000 tested, 0.2% active. O75884. recombinant RBBP9, FP-Rh probe fluorescence polarization;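 active means inhibition above the campaign mean of all tested compounds plus 3 SD, cut at about 14% in these data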;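 further: plate controls were DMSO wells with RBBP9 for no effect and wells lacking RBBP9 protein for full effect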
Target sequence (O75884 whole entry, looked up): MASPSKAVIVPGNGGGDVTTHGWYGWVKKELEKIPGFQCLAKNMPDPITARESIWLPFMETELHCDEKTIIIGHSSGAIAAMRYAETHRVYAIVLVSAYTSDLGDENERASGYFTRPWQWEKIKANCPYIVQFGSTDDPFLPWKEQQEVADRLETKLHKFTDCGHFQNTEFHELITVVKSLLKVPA
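system = RBBP9 protein | input = RBBP9 at 2.5 µM in dispensed solution, before mixing | measured by = fluorescence polarization (mP), excitation 525 nm, emission 598 nm | incubation = enzyme-compound preincubation 30 min, then probe labeling 45 min, 25 °C | buffer or medium = Tris-NaCl-Pluronic buffer, pH 8.0 | compound = single dose 7.94 µM | also added = FP-Rh probe, 375 nM dispensing solution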
sdo1 growth: compounds rescuing growth of sdo1-depleted yeast, bone marrow failure model. 140,000 tested, 0.21% active. AID 817. z-score at 10 µM. S. cerevisiae sdo1-depleted JHY4D growth rescue, OD600 30 h; hits give high values; pdr5 snq2 efflux-pump mutant strain;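 active means z-score above 3 at both the 24 hr and the 30 hr optical density reads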;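 further: z-score against mean and SD of all compound wells on the same plate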
NCF1 inh: inhibitors of human p47phox binding; P14598; p47phox/p22phox peptide binding, fluorescence polarization, 2 h; inhibition, % at 24.7 µM; 220,000 tested, 0.53% active; AID 1274;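 active means inhibition above about 30%, limit read from the data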;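 further: 0% = p47phox with labelled peptide and 100% = labelled peptide alone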
Yeast lifespan up: yeast lifespan extension; inhibition of the nicotinamide effect, % at 10 µM; 130,000 tested, 0.68% active; S. cerevisiae growth with nicotinamide, OD615; deaD strain in restrictive glucose medium; AID 775;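 active means inhibition above a set limit, placed 3 SD over the median of all compounds, cut at about 26% in these data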;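 further: 0% = nicotinamide-treated wells and 100% = cells grown without nicotinamide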
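Measured by: optical density (absorbance) at 615 nm; System: modified budding yeast, DeaD strain; Medium: restrictive CSMM-D dextrose medium; Timing: 4 h preincubation then 48 h treatment at 30 °C.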
TbHK1 inh: blocks Trypanosoma brucei hexokinase 1 activity; recombinant TbHK1, G6PDH-coupled NADH A340; inhibition, % at 10 µM; 220,000 tested, 0.11% active; AID 1430;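 active means inhibition of 50% or more in the single-dose primary screen; inactive means inhibition below 50%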
sdo1 rescue conf: SDO1-depleted yeast growth rescue confirmation | shares compounds with sdo1 growth | S. cerevisiae JHY4D (SDO1-depleted) growth rescue, OD600, 30 h; hits give high values; efflux-deficient strain, SNQ2 and PDR5 mutated | OD recovery (concentration not given with the values) | 440 tested, 44% active | AID 949;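 active means yeast growth recovered at 30 hours, either rising with dose fitted slope above 0.001 or with average optical density gain above 0.07, some results past the limit were not filed as active; inactive means growth falling with dose or no effect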;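 further: gain in OD600 from 0 h to 30 h averaged across all seven doses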
Numbers without * were called inactive; nt = not tested or not shown.

SMILES	Yeast growth inh	RBBP9 inhibitor	sdo1 growth	NCF1 inh	Yeast lifespan up	TbHK1 inh	sdo1 rescue conf
NC(=S)Nn1c(-c2ccccc2)nc2ccccc2c1=O	-9.5	2.4	10.8*	-11.3	-1.2	28.0	0.0596
Cc1nn(Cc2ccc(Cl)cc2)c(C)c1NC(=O)CSc1n[nH]c(C)c1[N+](=O)[O-]	-32.9	-7.6	12.3*	-15.2	-0.8	-12.8	0.0604*
O=C(NN1CCN(Cc2ccccc2)CC1)c1ccc(N2CCOCC2)c([N+](=O)[O-])c1	nt	-0.7	nt	-3.4	nt	-9.9	nt
Cc1cc(C)nc(SCc2ccc(C(=O)N/N=C/c3ccncc3)cc2)n1	nt	-0.4	nt	-10.8	nt	-2.6	nt
O=C(Nc1ccc2c(c1)OCO2)C1CCCN(S(=O)(=O)Cc2ccccc2)C1 (stereo not drawn)	-103.4	10.2	2.35	-8.4	-2.3	-2.6	0.0824*
O=C(C1COc2ccccc2O1)N1CCN(c2ccc(F)cc2)CC1 (stereo not drawn)	-48.6	-11.7	-1.27	-10.6	-1.3	4.8	nt
Cc1nn(C(C)(C)C)c(OC(=O)c2ccco2)c1Sc1ccccc1	-32.8	7.7	-0.92	-12.1	46.8	-1.8	nt
CCc1cc(=O)[nH]c(-n2[nH]c(-c3ccccc3)cc2=O)n1	nt	-5.4	nt	-36.7	nt	-6.1	nt
COc1ccccc1OCc1ccc(C(=O)NCCN(C)C)o1	-24.7	-12.4	2.69	-7.8	-20.8	-1.8	0.0968*
Cc1cc(Cl)c(OCCCNCc2ccccc2)c(Br)c1	-0.6	6.9	4.22*	-5.0	-10.0	15.9	0.0584
CC1CCN(C(=O)C2CCC(CNS(=O)(=O)c3cccc4cccnc34)CC2)CC1 (stereo not drawn)	7.0	-13.8	9.6*	-0.6	-12.0	-7.3	0.0559
O=c1c2cc(NC(=S)NCc3cccnc3)ccc2nc2n1CCCCC2	nt	-9.1	nt	10.5	nt	-6.0	nt
NC(=O)c1ccccc1-c1nc(-c2ccccc2)no1	-13.5	-5.4	11.3*	-1.6	-5.6	-1.0	0.0552
Cc1nc(NC(=O)c2cc3c(C)nn(-c4ccccc4)c3s2)sc1C(=O)Nc1ccccc1	-22.1	-10.6	-0.46	-7.0	-19.4	-53.8	nt
COc1ccccc1S(=O)(=O)Cc1ccc(C(=O)N2CCOCC2)o1	-32.0	-6.3	3.19*	-9.7	2.9	2.7	0.0437
Cc1cccc(-n2ccnc2CN2CCN(C(C)C)C(CCO)C2)c1 (stereo not drawn)	nt	-7.0	nt	-8.4	nt	5.6	nt
CCOC(=O)c1c(C)c(/C=N/Nc2ccccc2)n(C)c1C	nt	-3.3	nt	-0.4	nt	1.3	nt
CCN(CC)S(=O)(=O)c1ccc(OC)c(NC(=O)c2cn(CC)c3nc(C)ccc3c2=O)c1	nt	4.2	nt	1.0	nt	-5.0	nt
CC(=O)c1sc(NC(=O)c2cc3c(C)nn(-c4ccccc4)c3s2)nc1C	-38.2	-4.9	4.03*	5.7	-4.3	-9.5	0.109*
COC(=O)[C@@]1(Cc2ccc(OC)cc2)[C@@H]2C(=CC(=O)[C@H]2CC(=O)C(=O)N(C)C)CN1C(=O)c1ccccc1	-33.1	-7.1	-0.34	-6.0	2.6	-0.2	nt
COc1ccc(N2CCN(Cc3nnnn3C3CCCCC3)CC2)cc1	nt	-4.2	nt	-5.3	nt	2.0	nt
CCNC(=S)N1CCC(C(N)=O)CC1	nt	-8.9	nt	-9.4	nt	0.3	nt
COc1ccccc1NC(=O)COC(=O)c1ccccc1OCC(=O)Nc1ccc(SC(F)F)cc1	-65.8	1.9	1.32	-12.0	-1.9	-5.8	0.0728*
CCCN1C(=O)/C(=N\OCC(=O)NC23CC4CC(CC(C4)C2)C3)c2ccccc21	-15.4	14.2	-1.24	-0.5	12.2	-5.9	nt
CCCNC(=O)CS(=O)(=O)Cc1nc(-c2cccc(OC)c2)oc1C	-61.5	-4.8	1.18	-17.4	-7.5	-3.5	nt
N#CC(C#N)=c1ccc2c(c1)N1C3=C(CCCC3)CC3CCCCC31N=2 (stereo not drawn)	1.4	7.8	-0.27	8.3	15.4	-6.8	nt

Bioassay records deposited in PubChem by several laboratories.
